Assay outcomes as filed in PubChem.
TAAR1 antagonist: antagonists of human TAAR1; Q96RJ0; CHO RD-HGA16 TAAR1, Fluo-8 calcium fluorescence, antagonist; inhibition, % at 3 µM; 1.5% of 360,000 active;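 active = inhibition above a per-plate cutoff, the mean inhibition of test compounds on that plate plus 3 SD, cut at about 49% in these data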;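 also: 0% = DMSO plus EC80 beta-PEA response and 100% = DMSO alone without agonist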
Target sequence (Q96RJ0 whole entry, looked up): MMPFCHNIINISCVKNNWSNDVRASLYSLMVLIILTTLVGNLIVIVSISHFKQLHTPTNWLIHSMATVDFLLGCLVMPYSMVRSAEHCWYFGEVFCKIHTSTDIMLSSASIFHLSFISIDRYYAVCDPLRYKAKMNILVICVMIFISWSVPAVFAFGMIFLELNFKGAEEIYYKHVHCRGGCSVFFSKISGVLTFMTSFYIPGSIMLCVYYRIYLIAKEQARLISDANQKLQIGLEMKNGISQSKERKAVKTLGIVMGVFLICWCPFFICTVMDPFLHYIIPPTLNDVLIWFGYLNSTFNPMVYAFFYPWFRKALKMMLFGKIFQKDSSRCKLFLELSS
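Assay system: RD-HGA16 CHO cells with stable hTAAR1 and Gα16 / Reagent: EC80 β-phenethylamine stimulus / Doses: 3 µM, single point / Timing: dye loading 75 min at 37 °C, then 30 min room temperature / Measured by: Fluo-8 intracellular calcium dye fluorescence, real-time kinetic reads / Controls: vehicle wells and EC80 agonist wells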
V1aR counter: V1a receptor agonism, counter-screen for OXTR agonists. P37288. activation, % at 3 µM. CHO-V1R cells, Fluo-8 calcium fluorescence, agonist mode; 0% DMSO, 100% 3 nM vasopressin. 0.25% of 320,000 active;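 active = activation above the mean activation of all tested compounds plus 3 SD, per screening run, cut at about 20% in these data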;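 also: signal is peak over basal fluorescence ratio across a 100 second FLIPR read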
TAAR1 agonist: human TAAR1 agonism. Q96RJ0. 0.99% of 360,000 active. activation, % at 3 µM. CHO RD-HGA16 TAAR1, Fluo-8 calcium fluorescence; vehicle wells 0%, saturating PEA agonist 100%;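 active = activation above the mean activation of all test compounds in the run plus 3 SD, cut at about 38% in these data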
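Signal – calcium-sensitive Fluo-8 signal, excitation 470-495, emission 515-575 nm · System – RD-HGA16 (CHO) cells co-expressing Gα16 and hTAAR1 · Incubation – 17-24 h seeding, 75 min 37 °C dye, 30 min RT · Compound dosing – 3 µM single concentration · Repeats – no replicates (n 1)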
OXTR agonist: human OXTR agonism; P30559; CHO-OTR cells, Fluo-8 calcium fluorescence; normalized: DMSO 0%, oxytocin 100%; activation, % at 3 µM; 0.32% of 320,000 active; AID 2435;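 active = activation above the mean of all tested compounds plus 3 SD, cutoff set per screening run, cut at about 20% in these data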;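 also: peak over basal fluorescence ratio from a 100 s FLIPR kinetic read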
OXTR potentiate: potentiators of human oxytocin receptor | P30559 | CHO-OTR cells, Fluo-8 calcium fluorescence, potentiator mode; 0% = oxytocin EC15, 100% = EC100 | 0.061% of 320,000 active | activation, % at 3 µM;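 active = activation above that plate's cutoff, the mean activation of tested compounds plus 3 SD, cut at about 6.6% in these data, passing the limit was not always enough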;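 also: 100% uses oxytocin at 75 nM as the full agonist control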
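Assay system: CHO cell line stably expressing human OTR. Reagent: EC15 oxytocin agonist. Dosing: single dose, 3.0 µM nominal final compound concentration. Timing: compound 6 min at room temperature before oxytocin, 100 s read. Signal: kinetic Fluo-8 calcium fluorescence. Controls: oxytocin EC15 low and EC100 high.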
* hit, by the source's call; x = no result given; ! = not confirmed by another sample. In the library only some 2.3% were active in any assay of this set; here they are far more common.

SMILES	TAAR1 antagonist	V1aR counter	TAAR1 agonist	OXTR agonist	OXTR potentiate
CCS(=O)(=O)c1ccc(-c2cccc(NC(=O)COc3ccc(Cl)cc3)c2)nn1	49.2*	5.0	7.6	3.8	-13.6
COc1ccc(-c2ccc3c(c2)S(=O)(=O)c2cccc(C(=O)N4CCN(C5CCCCC5)CC4)c2C3=O)cc1OC	51.6*	2.4	20.5	2.1	-5.8
CC1(C)C[C@H]2C3=CCC4[C@@]5(C)CC[C@H](O[C@@H]6O[C@H](C(=O)O)[C@@H](O)[C@H](O)[C@H]6O)[C@@](C)(CO)C5CC[C@@]4(C)[C@]3(C)C[C@H](O)[C@@]2(CO)[C@@H](O)[C@@H]1O (some centres undefined)	-2.3	1.2	2.9	1.5	3.4
Cc1noc(C)c1COc1ccccc1C(=O)Nc1cccc(S(=O)(=O)N(C)C)c1	-3.0	0.2	2.7	-0.3	-0.4
O=C(COC(=O)COc1ccc(Br)cc1)Nc1ccc2c(c1)OCCO2	-7.1	4.3	7.5	3.3	-5.9
CCc1nc2ccc(C(=O)NCc3ccccc3OC)cn2c1N(C)Cc1ccc(OC)cc1	50.5*	x	-2.7	x	x
CCCCc1cc(=O)oc2cc(OCC(=O)NC(Cc3c[nH]c4ccc(O)cc34)C(=O)O)ccc12 (centres undefined)	-11.8	0.2	0.2	-0.1	-1.7
CN1C(=O)C(=O)/C(=C(/O)c2ccc(Br)cc2)C1c1ccc(Cl)cc1 (centres undefined)	0.4	3.2	3.3	0.2	-10.0
CCc1nnc(NC(=O)COc2ccc3c(c2)OCO3)s1	-20.9	0.5	3.0	0.7	-4.4
OC[C@@H]1CN(Cc2ccc(-c3ccccc3)cc2)C[C@H](n2cnc3c(Nc4ccccc4)ncnc32)O1	51.5*	x	10.7	x	x
O=C(COc1ccc(S(=O)(=O)N2CCCC2)cc1Cl)Nc1ccc2c(c1)OCO2	49.7*	3.1	9.7	1.2	-9.2
COc1ccc(C2CC(=O)C(c3cccc(OC)c3)=CN2Cc2ccccc2)cc1 (centres undefined)	8.2	x	-0.9	x	x
CN(C)c1ccc(-c2csc(C(O)c3ccc(F)c(F)c3)n2)cc1 (centres undefined)	98.8*	x	99.9*	x	x
COc1ccc(C2=NS(=O)(=O)N(C)C(C(=O)NC(C)c3ccccc3)=C2)cc1OC (centres undefined)	13.9	0.3	2.5	1.2	-10.3
Nc1c(C(=O)NCc2ccccc2)nnn1Cc1ccc(F)cc1	5.9	14.6	40.5*	15.8	-10.8
Cc1ccc2nc(/C(C#N)=C\c3cc(O)ccc3[N+](=O)[O-])[nH]c2c1	8.9	-0.2	-1.2	-0.7	-7.2
COc1ccc(NC(=O)CN2C(=O)NC3(CCCC3)C2=O)c(OC)c1	2.9	-0.6	0.4	0.1	3.5
O=C(COC(=O)[C@@H]1CC(O)CN1S(=O)(=O)c1ccccc1[N+](=O)[O-])c1ccccc1 (some centres undefined)	1.8	-0.2	10.4	0.8	2.2
CCCCN(Cc1ccccc1)S(=O)(=O)c1ccc2[nH]c(=O)oc2c1	48.6*	0.5	12.8	-1.3	-17.7
COc1ccccc1/C=C1/C(=O)N(c2ccccc2)N=C1C	15.7	18.7	37.5*	2.9	-10.1
Nc1ccccc1SC1CC(=O)N(c2ccc3c(c2)OCCO3)C1=O (centres undefined)	5.7	-0.2	11.4	0.0	-0.2
O=C(/C=C/c1cccs1)NC(=S)NNC(=O)Cc1cccs1	25.8	8.9	67.5*	7.2	-4.9
CCCC(=O)Nc1ccc(C(=O)Nc2cc(C(F)(F)F)ccc2Cl)cc1	19.1	14.6	42.1*	16.0	-21.7
COc1ccc(CNC[C@@H](CCCCN(C)Cc2ccc(OC)cc2)N2C[C@H](c3ccccc3)N(CCc3ccc(Cl)c(Cl)c3)C(=O)C2=O)cc1	x	58.2*	x	28.5*	-15.6
COC(=O)c1cnn2c3c(c(C)nc12)CCCC3	-9.8	-0.5	10.8	0.5	4.9
SMILES	TAAR1 antagonist	V1aR counter	TAAR1 agonist	OXTR agonist	OXTR potentiate
COc1ccc(NC(=O)c2sc(SC)nc2N)cc1	-3.9	-0.3	-1.2	-0.9	2.5
Cc1ccc2nc(NC(=O)c3ccc(NS(=O)(=O)c4cccs4)cc3)sc2c1	-14.8	0.8	2.9	0.7	-10.2
O=C(CNC(=O)c1ccccn1)N/N=C/c1ccccc1	4.2	0.1	40.3*	0.4	-6.2
COc1cccc(NC(=O)Nc2ccc3c(c2)N(C)C(=O)CS3)c1	68.6*	4.7	22.8	3.8	-23.4
Cc1ccccc1Cn1nc(C)c(NC(=O)c2noc3c2CC(C(C)(C)C)CC3)c1C (centres undefined)	-11.9	-0.8	6.1	-1.5	-3.3
Cc1cccc(NC(=O)Cn2c([N+](=O)[O-])cnc2C)c1C	x	-0.9	x	-0.6	0.2
O=C(Cn1cnc2sc(-c3ccccc3)cc2c1=O)NCCc1ccccc1	7.8	-0.2	39.2*	-0.4	-12.2
O=C(CC(=O)c1ccccc1)CC(O)(C=Cc1ccccc1)c1ccccc1 (centres undefined)	50.8*	x	7.1	x	x
CC1CN(C(C)C)C(=S)NC1=O (centres undefined)	-2.2	x	0.6	x	x
COC(=O)[C@@]1(Sc2ccc(C)cc2)CC(=O)N(c2ccc3c(ccn3C)c2)[C@@H]1c1ccccc1	55.0*	x	3.3	x	x
COc1cc(NC(=O)c2csc(N)n2)cc(C(=O)Nc2cccc(C(F)(F)F)c2)c1	52.6*!	-1.2	4.6	-2.0	-14.8
O=c1[nH]ncc(N/N=C\c2ccncc2)c1Cl	-7.8	0.5	15.5	0.2	-8.6
O=C(CSc1nnnn1-c1cccc(C(=O)O)c1)NC(c1ccccc1)c1ccccc1	2.3	0.6	10.7	-1.4	-20.6
Cc1ccc(S(=O)(=O)N2CCC3CC2c2cc(Cl)ccc23)cc1 (centres undefined)	-7.8	x	-0.6	x	x
CC(C)(C)OC(=O)NCCCCCNC(=O)c1[nH]cnc1C(=O)N[C@@H](Cc1ccccc1)C(=O)OCc1ccccc1	54.3*	1.4	12.6	2.2	-7.9
O=C(NCCc1cccs1)C1CC(c2cccc([N+](=O)[O-])c2)=NO1 (centres undefined)	48.7*	0.8	32.5	0.7	-7.8
COc1ccc(COc2ccccc2C(=O)NCc2ccccc2)cc1F	70.9*	6.5	10.2	3.1	-13.2
CC(C)CNC(=O)COC(=O)c1c2c(nc3ccccc13)/C(=C\c1cccs1)CC2	50.1*	x	0.1	x	x
O=C(O)[C@@H]1CSC2c3ccccc3C(=O)N21 (some centres undefined)	7.9	0.9	1.7	-0.4	5.7
COc1ccc(-n2nc(C(=O)NCC(=O)NCCc3ccc(OC)c(OC)c3)c3ccccc3c2=O)cc1	37.9	-0.7	20.2	-1.2	2.9
O=C1N/C(=N\S(=O)(=O)Cc2ccccc2)S/C1=C/c1cc([N+](=O)[O-])ccc1O	72.2*	62.6*	57.4*	43.1*	-13.5
CC(=O)c1ccc(NC(=O)COC(=O)c2c[nH]c3ccccc23)cc1	32.0	1.7	9.7	10.7	-5.2
